Measured values published in ChEMBL document CHEMBL1156338 (J Med Chem, 2010).

What was measured:
[1] = molecular target: T1, Mitogen-activated protein kinase 14 (Homo sapiens, UniProt Q16539); assay: Inhibition of human recombinant p38alpha-mediated […] phosphorylation after 1 hr by HTRF assay
THP-1 = assay: Inhibition of LPS-induced TNFalpha production in human THP1 cells after 3 hrs; assay type: functional, cell-based
Method in brief: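 THP-1 cells at 1.5 x 10^6/mL in RPMI 1640, 10% heat-inactivated FBS, NEAA, 30 μM βME. 3-fold serial compound dilutions in DMSO, then LPS stimulation for 3 h at 37 C, 5% CO2. Secreted TNF-alpha read by electrochemiluminescent immunoassay; percent of DMSO control; IC50 is the mean of at least three independent curves.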

Blood = assay: Inhibition of IL-8 production in TNFalpha challenged human whole blood after 16 to 18 hrs; assay type: functional, tissue-based
Method in brief: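 Heparinized blood from healthy nonmedicated donors, 50% final in RPMI 1640 with 10% human AB serum. Ten-point compound titration preincubated 1 h at 37 C, 5% CO2, then TNF-alpha 1 nM final added for 16-18 h. Plasma IL-8 measured by electrochemiluminescent antibody sandwich assay; IC50 is the mean of at least three independent dose-response curves.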

[2] = molecular target: T1, Mitogen-activated protein kinase 14; assay: Binding affinity to p38alpha by scintillation proximity assay
[3] = molecular target: Vascular endothelial growth factor receptor 2 (Homo sapiens, UniProt P35968); assay: Binding affinity to Kdr by scintillation proximity assay
[4] = molecular target: Tyrosine-protein kinase Lck (Homo sapiens, UniProt P06239); assay: Binding affinity to Lck by scintillation proximity assay
[5] = molecular target: Mast/stem cell growth factor receptor Kit (Homo sapiens, UniProt P10721); assay: Binding affinity to c-Kit by scintillation proximity assay
[6] = Clearance in Sprague-Dawley rat at 2 mg/kg, iv; assay type: ADME, organism-based; design: dose 2 mg/kg, route intravenous; settings: in vivo
[7] = Volume of distribution at steady state in Sprague-Dawley rat at 2 mg/kg, iv; assay type: ADME, organism-based; design: dose 2 mg/kg, route intravenous; settings: in vivo, read-out: Vdss
[8] = Half life in Sprague-Dawley rat at 2 mg/kg, iv; assay type: ADME, organism-based; design: dose 2 mg/kg, route intravenous; settings: in vivo
[9] = AUC (0 to infinity) in Sprague-Dawley rat at 2 mg/kg, po; assay type: ADME, organism-based; design: time infinity, dose 2 mg/kg, route oral; settings: plasma
[10] = Oral bioavailability in Sprague-Dawley rat at 2 mg/kg; assay type: ADME, organism-based; settings: in vivo
Cytochrome P450 3A4 = Cytochrome P450 3A4 (Homo sapiens, UniProt P08684); assay: Inhibition of CYP3A4; assay type: ADME
[11] = molecular target: T2, Nuclear receptor subfamily 1 group I member 2 (Homo sapiens, UniProt O75469); assay: Transactivation of human PXR expressed in HepG2 cells after 24 hrs by luciferase reporter gene assay; assay type: cell-based; settings: hepg2, 24 h
T2 sequence (O75469 whole entry): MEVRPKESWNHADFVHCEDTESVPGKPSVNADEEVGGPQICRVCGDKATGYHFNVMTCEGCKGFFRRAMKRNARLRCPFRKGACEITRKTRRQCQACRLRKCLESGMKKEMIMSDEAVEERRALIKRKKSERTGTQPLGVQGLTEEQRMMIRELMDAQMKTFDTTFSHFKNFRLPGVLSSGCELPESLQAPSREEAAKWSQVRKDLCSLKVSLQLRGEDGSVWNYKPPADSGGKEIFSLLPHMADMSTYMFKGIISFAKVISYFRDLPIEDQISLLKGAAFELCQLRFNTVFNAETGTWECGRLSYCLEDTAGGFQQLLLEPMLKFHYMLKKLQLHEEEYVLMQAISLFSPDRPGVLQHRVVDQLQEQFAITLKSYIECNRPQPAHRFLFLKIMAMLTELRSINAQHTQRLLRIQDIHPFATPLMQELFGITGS
Method in brief: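 HepG2 cells transfected with a CYP3A4-promoter luciferase reporter and human PXR cDNA. Compound added from DMSO stocks to final 2 and 10 μM in buffer and incubated 24 h. Luciferase activity read by chemiluminescence and reported as percent of the rifampin (10 μM) positive control.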

[12] = Plasma protein binding in human by ultrafiltration method; assay type: ADME, cell-free; settings: read-out: PPB (converted)
[13] = Plasma protein binding in rat by ultrafiltration method; assay type: ADME, cell-free; settings: read-out: PPB (converted)
in vitro [14] = settings: human, Caco-2
in vitro [15] = settings: human, Caco-2; remark: listed apart in the source
[16] = Homo sapiens, THP-1, 3 h, read-out: IC50
[17] = Homo sapiens, Blood, read-out: IC50

Chain of Mast/stem cell growth factor receptor Kit (P10721 whole entry): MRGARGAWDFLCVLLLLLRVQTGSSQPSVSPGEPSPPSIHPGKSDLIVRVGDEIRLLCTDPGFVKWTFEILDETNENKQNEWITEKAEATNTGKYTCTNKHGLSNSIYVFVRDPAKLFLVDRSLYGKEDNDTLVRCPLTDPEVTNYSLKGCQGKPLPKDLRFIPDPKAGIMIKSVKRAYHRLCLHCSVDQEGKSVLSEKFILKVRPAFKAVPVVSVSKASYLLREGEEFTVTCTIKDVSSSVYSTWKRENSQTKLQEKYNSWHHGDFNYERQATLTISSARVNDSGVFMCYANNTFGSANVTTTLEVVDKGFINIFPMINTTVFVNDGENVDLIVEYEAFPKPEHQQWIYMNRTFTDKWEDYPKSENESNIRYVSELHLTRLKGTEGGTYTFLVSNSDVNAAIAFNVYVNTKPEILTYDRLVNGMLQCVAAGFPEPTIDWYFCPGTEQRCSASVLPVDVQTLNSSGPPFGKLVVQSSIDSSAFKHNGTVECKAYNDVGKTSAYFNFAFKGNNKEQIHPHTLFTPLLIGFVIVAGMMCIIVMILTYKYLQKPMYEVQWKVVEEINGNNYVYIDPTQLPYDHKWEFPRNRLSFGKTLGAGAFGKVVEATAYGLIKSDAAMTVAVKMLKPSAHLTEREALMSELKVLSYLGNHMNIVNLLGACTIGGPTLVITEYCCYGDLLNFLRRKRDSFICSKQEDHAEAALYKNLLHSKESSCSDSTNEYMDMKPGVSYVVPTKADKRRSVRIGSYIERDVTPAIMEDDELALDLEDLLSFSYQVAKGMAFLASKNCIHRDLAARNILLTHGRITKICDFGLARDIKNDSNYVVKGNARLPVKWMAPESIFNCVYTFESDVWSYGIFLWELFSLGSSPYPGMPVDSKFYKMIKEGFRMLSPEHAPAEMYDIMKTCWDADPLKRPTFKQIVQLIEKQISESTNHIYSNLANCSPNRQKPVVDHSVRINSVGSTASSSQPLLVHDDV
Chain of Vascular endothelial growth factor receptor 2 (P35968 whole entry): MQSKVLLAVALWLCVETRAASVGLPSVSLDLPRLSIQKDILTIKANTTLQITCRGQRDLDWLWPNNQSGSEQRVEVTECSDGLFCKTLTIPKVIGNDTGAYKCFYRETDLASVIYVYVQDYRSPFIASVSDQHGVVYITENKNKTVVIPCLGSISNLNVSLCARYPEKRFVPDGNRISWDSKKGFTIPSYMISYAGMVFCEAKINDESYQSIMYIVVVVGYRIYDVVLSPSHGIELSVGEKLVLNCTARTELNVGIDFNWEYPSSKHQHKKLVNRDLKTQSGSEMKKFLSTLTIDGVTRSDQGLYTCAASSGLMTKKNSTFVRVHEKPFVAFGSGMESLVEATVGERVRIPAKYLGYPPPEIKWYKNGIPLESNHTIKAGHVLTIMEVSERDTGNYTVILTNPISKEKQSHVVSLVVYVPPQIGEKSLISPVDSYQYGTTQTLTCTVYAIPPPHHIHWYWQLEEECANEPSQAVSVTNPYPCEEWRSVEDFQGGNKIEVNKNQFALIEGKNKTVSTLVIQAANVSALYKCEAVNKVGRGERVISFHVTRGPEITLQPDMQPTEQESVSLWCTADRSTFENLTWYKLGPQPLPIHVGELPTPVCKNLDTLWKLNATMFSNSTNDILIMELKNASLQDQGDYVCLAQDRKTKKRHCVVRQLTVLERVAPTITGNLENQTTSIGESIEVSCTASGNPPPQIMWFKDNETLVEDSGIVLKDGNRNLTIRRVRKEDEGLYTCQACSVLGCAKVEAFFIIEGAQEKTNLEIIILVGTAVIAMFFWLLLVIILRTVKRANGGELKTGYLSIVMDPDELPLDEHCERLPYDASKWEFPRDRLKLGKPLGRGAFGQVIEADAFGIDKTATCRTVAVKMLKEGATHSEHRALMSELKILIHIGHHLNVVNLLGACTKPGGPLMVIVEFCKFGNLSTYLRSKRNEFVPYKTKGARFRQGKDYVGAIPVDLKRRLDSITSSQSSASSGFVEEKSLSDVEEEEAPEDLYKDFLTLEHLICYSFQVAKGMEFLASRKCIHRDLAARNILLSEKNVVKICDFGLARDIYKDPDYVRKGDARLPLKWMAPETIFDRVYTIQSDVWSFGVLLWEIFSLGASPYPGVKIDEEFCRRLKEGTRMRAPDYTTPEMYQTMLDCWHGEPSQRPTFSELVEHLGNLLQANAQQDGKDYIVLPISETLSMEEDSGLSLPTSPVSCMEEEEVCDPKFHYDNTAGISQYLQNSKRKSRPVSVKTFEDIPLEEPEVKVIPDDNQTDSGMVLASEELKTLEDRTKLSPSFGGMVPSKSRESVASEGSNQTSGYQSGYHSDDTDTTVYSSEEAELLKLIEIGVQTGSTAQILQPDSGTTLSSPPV
T1 sequence (Q16539 whole entry): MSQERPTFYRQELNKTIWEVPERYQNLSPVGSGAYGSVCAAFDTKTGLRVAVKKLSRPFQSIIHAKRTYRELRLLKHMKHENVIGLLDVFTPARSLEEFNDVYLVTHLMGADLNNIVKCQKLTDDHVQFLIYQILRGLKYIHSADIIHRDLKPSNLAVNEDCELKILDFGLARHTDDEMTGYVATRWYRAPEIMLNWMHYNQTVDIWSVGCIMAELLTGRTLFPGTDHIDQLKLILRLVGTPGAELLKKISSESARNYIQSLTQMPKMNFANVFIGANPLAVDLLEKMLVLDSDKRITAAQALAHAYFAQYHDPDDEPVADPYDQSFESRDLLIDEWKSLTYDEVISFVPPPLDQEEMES
Chain of Tyrosine-protein kinase Lck (P06239 whole entry): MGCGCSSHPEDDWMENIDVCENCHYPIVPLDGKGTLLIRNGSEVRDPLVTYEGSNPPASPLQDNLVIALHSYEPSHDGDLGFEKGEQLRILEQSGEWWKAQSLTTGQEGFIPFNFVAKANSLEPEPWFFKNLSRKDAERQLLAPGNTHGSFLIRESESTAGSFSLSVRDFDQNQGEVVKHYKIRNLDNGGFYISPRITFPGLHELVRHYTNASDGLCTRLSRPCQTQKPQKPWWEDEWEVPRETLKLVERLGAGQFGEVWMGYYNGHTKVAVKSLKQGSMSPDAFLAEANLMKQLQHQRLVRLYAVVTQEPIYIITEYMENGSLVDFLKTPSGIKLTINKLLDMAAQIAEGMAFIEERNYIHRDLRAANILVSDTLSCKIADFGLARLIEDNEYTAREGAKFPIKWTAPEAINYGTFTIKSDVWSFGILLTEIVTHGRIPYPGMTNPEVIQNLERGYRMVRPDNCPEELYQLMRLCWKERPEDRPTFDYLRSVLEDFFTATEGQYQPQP
Chain of Cytochrome P450 3A4 (P08684 whole entry): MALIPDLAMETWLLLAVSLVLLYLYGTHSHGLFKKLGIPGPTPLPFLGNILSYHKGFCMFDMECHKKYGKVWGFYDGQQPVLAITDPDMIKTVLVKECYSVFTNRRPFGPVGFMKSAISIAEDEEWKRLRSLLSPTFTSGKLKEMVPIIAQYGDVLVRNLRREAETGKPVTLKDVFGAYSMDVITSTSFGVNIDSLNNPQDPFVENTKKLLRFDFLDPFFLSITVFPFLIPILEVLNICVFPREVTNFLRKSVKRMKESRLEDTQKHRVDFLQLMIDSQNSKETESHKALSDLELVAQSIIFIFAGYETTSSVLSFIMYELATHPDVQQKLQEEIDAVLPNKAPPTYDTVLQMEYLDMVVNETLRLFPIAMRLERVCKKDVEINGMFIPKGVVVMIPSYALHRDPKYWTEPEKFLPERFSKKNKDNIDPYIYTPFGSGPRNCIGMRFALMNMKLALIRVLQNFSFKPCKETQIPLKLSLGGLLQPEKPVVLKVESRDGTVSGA

Row | Compound | Ki [1] [nM] | IC50 (THP-1; [16]) [nM] | IC50 (Blood; [17]) [nM] | clearance [6] [mL/min/kg] | Vd [7] [L/kg] | half-life [8] [h] | AUC(0-inf) [9] [ng·h/mL] | bioavailability [10] [%] | further results
1 | Cc1ccc(C(=O)O)cc1-c1cc2cnn(-c3c(F)cccc3F)c2n(C)c1=O | 458 | 631 | > 2500 |  |  |  |  |  | 
2 | Cc1ccc(C(=O)NC2CC2)cc1-c1cc2c(C)nn(-c3c(F)cccc3F)c2n(C)c1=O | 8 | 2.7 | 40 |  |  |  |  |  | 
3 | Cc1ccc(C(=O)NC2CC2)cc1-c1ccc2c(-c3ccccc3F)nncc2c1 |  |  |  |  |  |  |  |  | Kd [2]: 0.05 nM; Kd [3]: 320 nM; Kd [4]: 530 nM; Kd [5]: 2.4 nM
4 | Cc1ccc(C(=O)NC2CC2)cc1-c1cc2cnn(-c3ccccc3F)c2n(C)c1=O |  |  |  |  |  |  |  |  | Kd [2]: 0.18 nM; Kd [3]: 40000 nM; Kd [4]: 40000 nM; Kd [5]: 1700 nM
5 | Cc1ccc(C(=O)NC2(C)CC2)cc1-c1cc2cnn(-c3c(F)cccc3F)c2n(C)c1=O | 1.7 | 2.7 | 11 |  |  |  |  |  | 
6 | CNc1noc2c(-c3cc4cnn(-c5c(F)cccc5F)c4n(C)c3=O)c(C)ccc12 | 2 |  |  | 17.6 | 1.89 | 3.5 | 515 | 27 | IC50 (THP-1; thp-1): 1.2 nM; IC50 (Blood): 5.4 nM
7 | Cc1ccc(C(=O)NC2CC2)cc1-c1cc2cnn(-c3ccccc3C)c2n(C)c1=O | 1.9 | 4 | 12.1 |  |  |  |  |  | 
8 | Cc1ccc(C(=O)NC2CC2)cc1-c1cc2cnn(-c3ncccc3C(F)(F)F)c2n(C)c1=O | 2.3 | 14.4 | 24 |  |  |  |  |  | 
9 | CCn1c(=O)c(-c2cc(C(=O)NC3CC3)ccc2C)cc2cnn(-c3ccc(F)cc3F)c21 | 0.6 | 0.5 | 2.4 |  |  |  |  |  | IC50 (Cytochrome P450 3A4): 1600 nM; Activity [11]: Not Active
10 | Cc1ccc(C(=O)NC2CC2)cc1-c1cc2cnn(-c3cc(F)ccc3F)c2n(C)c1=O | 1.9 | 1.6 | 3.7 | 4.12 | 0.955 | 2.2 | 782 | 10 | 
11 | Cc1ccc(C(N)=O)cc1-c1cc2cnn(-c3c(F)cccc3F)c2n(C)c1=O | 1.5 | 3.9 | 6.4 | 5.2 | 1.1 | 2.4 | 2390 | 37 | 
12 | Cc1ccc(C(=O)NC2CC2)cc1-c1cc2cnn(-c3ccc(F)cc3F)c2n(C)c1=O |  | 1.5 | 3.9 | 2.88 | 1.69 | 7.7 | 5120 | 73 | Kd [3]: 40000 nM; Kd [4]: 40000 nM; Kd [5]: 13000 nM; fraction unbound [12]: 0.07; fraction unbound [13]: 0.075; Papp A→B (in vitro [14]): 20 ×10⁻⁶ cm/s; Papp B→A (in vitro [15]): 29 ×10⁻⁶ cm/s
13 | Cn1c(=O)c(-c2cc(C(=O)NC3CC3)ccc2Cl)cc2cnn(-c3c(F)cccc3F)c21 |  | 0.9 |  | 2.75 | 1.47 | 6.3 | 8860 | 73 | fraction unbound [12]: 0.038; fraction unbound [13]: 0.032
14 | Cc1ccc(C(=O)Nc2ccon2)cc1-c1cc2cnn(-c3c(F)cccc3F)c2n(C)c1=O | 1 | 0.3 | 1.5 |  |  |  |  |  | 
15 | Cc1ccc(C(=O)NC2CC2)cc1-c1cc2cnn(-c3ccccc3Cl)c2n(C)c1=O | 0.9 | 1.1 | 8.7 |  |  |  |  |  | 
16 | Cc1c(F)cc(C(=O)NC2CC2)cc1-c1cc2cnn(-c3c(F)cccc3F)c2n(C)c1=O | 0.8 | 0.4 | 1.7 |  |  |  |  |  | 
